Measured values taken from ChEMBL document CHEMBL4610001 (J Med Chem, 2020).
The source made the active and inactive calls. The rule behind the calls is not given here.

Tests used:
[1] = target: T1, Lysophosphatidic acid receptor 1 (Homo sapiens, UniProt Q92633); assay: Agonist activity at LPA1 receptor (unknown origin) stably expressed in rat RH7777 cells assessed as increase in intracellular calcium level at 10 uM by Fluo-4 NW dye based fluorescence assay; type: functional, cell-based
Summary of the method: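 LPA1-stably transfected RH7777 hepatoma cells on poly-D-lysine, 50000 cells/well, cultured overnight. Loaded with Fluo-4 NW plus […] for 30 min at 37°C, then 30 min at rt. Compound added at 120 s of a 240 s read (ex 494/em 525 nm). Response taken as maximum minus baseline, relative to the 10 μM LPA control; ionomycin 10 μM also included. Run in triplicate.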

[2] = target: T1, Lysophosphatidic acid receptor 1; assay: Agonist activity at LPA1 receptor (unknown origin) stably expressed in rat RH7777 cells assessed as increase in intracellular calcium level by Fluo-4 NW dye based fluorescence assay; type: functional, cell-based
[3] = target: T1, Lysophosphatidic acid receptor 1; assay: Agonist activity at recombinant human full-length LPA1 receptor expressed in dhfr- deficient CHO cells assessed as increase in intracellular calcium flux measured for 1 min by fluo-3AM dye based FLIPR assay; type: functional, cell-based
[4] = Stability of the compound in PBS at pH 7.4 assessed as parent compound remaining incubated up to 8 hrs by HPLC-MS; type: physicochemical; details: read-out: Stability
Summary of the method: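 Compound from a 25 mM DMSO stock was diluted into PBS pH 7.4 and kept at rt. Parent compound remaining at each time point was measured by HPLC-MS in SIM mode, with peak area normalised to an internal standard.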

[5] = Stability of the compound in culture medium assessed as parent compound remaining incubated for up to 8 hrs by HPLC-MS; type: physicochemical; details: read-out: Stability
Summary of the method: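 Compound from a 50 mM DMSO stock was added to culture medium pre-warmed to 37°C and incubated at 37°C. Aliquots were quenched in cold acetonitrile, iced 10 min and centrifuged. Supernatants were analysed by HPLC-MS in SIM mode, with peak area normalised to an internal standard.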

[6] = target: Lysophosphatidic acid receptor 1 (Rattus norvegicus) (UniProt P61794); assay: Induction of LPA1 receptor desensitization in Wistar rat DRG neurons assessed as reduction in neuronal activity at 10 uM treated for 15 secs twice with 4 mins interval in presence of capsazepine by microelectrode Array
Lysophosphatidic acid receptor 1 (Rattus norvegicus), sequence (P61794 whole entry, the tested form may be a part): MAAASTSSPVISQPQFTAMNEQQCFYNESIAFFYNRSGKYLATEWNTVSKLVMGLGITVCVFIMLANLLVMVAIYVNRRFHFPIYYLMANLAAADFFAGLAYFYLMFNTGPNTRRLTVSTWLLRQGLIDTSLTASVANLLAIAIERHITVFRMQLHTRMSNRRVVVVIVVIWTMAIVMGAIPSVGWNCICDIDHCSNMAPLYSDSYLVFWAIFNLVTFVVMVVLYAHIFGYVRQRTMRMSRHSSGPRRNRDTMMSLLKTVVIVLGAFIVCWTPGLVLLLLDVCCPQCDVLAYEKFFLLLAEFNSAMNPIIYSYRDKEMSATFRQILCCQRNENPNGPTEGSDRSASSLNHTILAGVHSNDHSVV
Summary of the method: (§1)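 Neonatal Wistar rat DRG neurons, cultured 48 h on poly-L-lysine/laminin-coated 60-electrode MEA chips. Compound perfused at 10 μM final for 15 s at 2 mL/min. Extracellular activity recorded at 25 kHz; output is mean spike frequency.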

[7] = target: T1, Lysophosphatidic acid receptor 1; assay: Binding affinity to LPA1 receptor (unknown origin) by cell-based backscattering interferometry
[8] = target: Lysophosphatidic acid receptor 1 (Rattus norvegicus) (UniProt P61794); assay: Induction of LPA1 receptor desensitization in Wistar rat DRG neurons assessed as reduction in calcium influx at 10 uM treated twice after 10 secs in presence of capsaicin by Fluo-4 NW dye based inverted microscopic method; type: functional
Summary of the method: (§2)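 DRG neurons from 3–5-day-old Wistar rats were collagenase-digested and cultured 48 h with NGF. Cells loaded with 5 μM Fluo-4AM and 0.02% pluronic in HEPES-buffered HBSS pH 7.4 for 1 h at 37°C, then perfused at rt. Compound given at 10 μM final (from 10 mM DMSO stock) as 10 s pulses. Capsaicin and 40 mM KCl (10 s, viability) also applied. Signal is peak minus baseline fluorescence; a response is >20% over baseline.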

[9] = target: Lysophosphatidic acid receptor 1 (Rattus norvegicus) (UniProt P61794); assay: Agonist activity at LPA1 receptors in Wistar rat DRG neurons assessed as increase in calcium influx at 10 uM measured after 10 secs in presence of capsaicin by Fluo-4 NW dye based inverted microscopic method; type: functional; summary of the method: as §2
[10] = target: Lysophosphatidic acid receptor 1 (Rattus norvegicus) (UniProt P61794); assay: Agonist activity at LPA1 receptors in Wistar rat DRG neurons assessed as increase in neuronal activity at 10 uM incubated for 15 secs in presence of capsaicin by Microelectrode Array; summary of the method: as §1
[11] = target: Lysophosphatidic acid receptor 1 (Rattus norvegicus) (UniProt P61794); assay: Agonist activity at LPA1 receptors in Wistar rat DRG neurons assessed as increase in neuronal activity at 10 uM incubated for 15 secs in presence of capsazepine by Microelectrode Array; summary of the method: as §1
[12] = target: Lysophosphatidic acid receptor 1 (Rattus norvegicus) (UniProt P61794); assay: Induction of LPA1 receptor desensitization in Wistar rat DRG neurons assessed as reduction in neuronal activity at 10 uM treated for 15 secs twice with 4 mins interval in presence of capsaicin by microelectrode Array; summary of the method: as §1
[13] = target: Lysophosphatidic acid receptor 1 (Rattus norvegicus) (UniProt P61794); assay: Agonist activity at LPA1 receptors in Wistar rat DRG neurons assessed as increase in calcium influx at 500 nM measured after 10 secs in presence of capsaicin by Fluo-4 NW dye based inverted microscopic method; type: functional

T1 sequence (Q92633 whole entry): as the sequence (P61794 whole entry, the tested form may be a part) above, with A4I, S8I, Q22P, Y40H, V61I, D193E, H194N, V269I, N331S, N335T counted along it

Compound	Activity [1]	also measured
CCCCCCCC/C=C\CCCCCCCC(=O)OC[C@@H](O)Cc1nnn[nH]1	inactive	–
CO[C@H](COC(=O)CCCCCCCCCc1ccccc1)CC(F)(C(=O)O)C(=O)O	inactive	–
CCCCCCCC/C=C\CCCCCCCC(=O)OCCCC(F)(C(=O)O)C(=O)O	inactive	–
O=C(CCCCCCCCCc1ccccc1)OC[C@@H]1CC(F)(C(=O)O)C(=O)O1 (stereo partly drawn)	inactive	–
O=C(CCCCCCc1ccccc1)OC[C@@H](O)COP(=O)(O)O	inactive	–
CCCCCCCC/C=C\CCCCCCCC(=O)OC[C@@H](O)COCC(=O)O	inactive	–
CCCCCC/C=C\CCCCCCCC(=O)OC[C@@H]1C[C@@](F)(C(=O)O)C(=O)O1	inactive	–
CCCCCC/C=C\CCCCCCCC(=O)O[C@H](CBr)COP(=O)(O)O	inactive	–
CCCCCCCCCC/C=C\CCCCCCCC(=O)OC[C@@H](O)COP(=O)(O)O	inactive	–
O=C(CCCCCCCCCCCCc1ccc(-c2ccccc2)cc1)OC[C@@H](O)COP(=O)(O)O	–	EC50 [2]: 19 µM
CCCCCCCC/C=C\CCCCCCCC(=O)OC[C@@H]1CC(C(=O)O)C(=O)O1 (stereo partly drawn)	inactive	–
CCCCCC/C=C\CCCCCCCC(=O)OC[C@@H]1C[C@](F)(C(=O)O)C(=O)O1	inactive	–
O=C(CCCCCCCc1ccccc1)OC[C@@H](O)COP(=O)(O)O	inactive	–
CC1CCC2(C)c3[nH]c4ccccc4c3CCN2C1 (stereo not drawn)	–	EC50 [3]: 3.6 µM
O=C(CCCCCCCCCCc1ccccc1)O[C@H](CBr)COP(=O)(O)O	inactive	–
CCCCCCCC/C=C\CCCCCCCC(=O)OCCCC(C(=O)O)C(=O)O	inactive	–
O=C(CCCCCCc1ccc(-c2ccccc2)cc1)OC[C@@H](O)COP(=O)(O)O	inactive	–
CCCCCCCC/C=C\CCCCCCCC(=O)O[C@H](CBr)COP(=O)(O)O	–	EC50 [2]: 3.2 µM
O=C(CCCCCCCCc1ccccc1)O[C@H](CBr)COP(=O)(O)O	inactive	–
CCCCCCCC/C=C\CCCCCCCC(=O)OC[C@@H](O)COc1ccc(B(O)O)cc1	inactive	–
O=C(CCCCCCCCCCCCCCc1ccccc1)OC[C@@H](O)COP(=O)(O)O	inactive	–
O=C(CCCCCCCCCc1ccccc1)O[C@H](CBr)COP(=O)(O)O	–	remaining at 8 h [4]: > 85%; remaining at 8 h [5]: > 85%
CCCCCCCC/C=C\CCCCCCCC(=O)NC[C@H](CC(F)(C(=O)O)C(=O)O)OC	inactive	–
CCCCCCCC/C=C\CCCCCCCC(=O)OC[C@@H](O)COP(=O)(O)O [LYSOPHOSPHATIDIC ACID]	–	Activity [6]: Active; Kd [7]: 0.0056 µM; Activity [8]: Active; Activity [9]: Active; Activity [10]: Active; Activity [11]: Active; EC50 [2]: 0.83 µM; Activity [12]: Active
COc1cc(CNC(=O)CCCC/C=C/C(C)C)ccc1O	–	Activity [13]: Active
